In ChEMBL document CHEMBL2074476, “Contribution of organic anion transporting polypeptide OATP-C to hepatic elimination of the opioid pentapeptide analogue [D-Ala2, D-Leu5]-enkephalin” (J Pharm Pharmacol, 2003):
Values belong to the compound of their own block, whether it stands above or below them. Where a SMILES comes first, the peptide text is derived from it. [ ]: non-standard residue; d: D form.

Columns and labels:
[1] = biological target: T1, Solute carrier organic anion transporter family member 1B1 (Homo sapiens, UniProt Q9Y6L6); assay: TP_TRANSPORTER: inhibition of E1S uptake (E1S: 0.004 uM, Ala4: 5000 uM) in Xenopus laevis oocytes; type: functional, cell-based; settings: oocyte
T1 sequence (Q9Y6L6 whole entry): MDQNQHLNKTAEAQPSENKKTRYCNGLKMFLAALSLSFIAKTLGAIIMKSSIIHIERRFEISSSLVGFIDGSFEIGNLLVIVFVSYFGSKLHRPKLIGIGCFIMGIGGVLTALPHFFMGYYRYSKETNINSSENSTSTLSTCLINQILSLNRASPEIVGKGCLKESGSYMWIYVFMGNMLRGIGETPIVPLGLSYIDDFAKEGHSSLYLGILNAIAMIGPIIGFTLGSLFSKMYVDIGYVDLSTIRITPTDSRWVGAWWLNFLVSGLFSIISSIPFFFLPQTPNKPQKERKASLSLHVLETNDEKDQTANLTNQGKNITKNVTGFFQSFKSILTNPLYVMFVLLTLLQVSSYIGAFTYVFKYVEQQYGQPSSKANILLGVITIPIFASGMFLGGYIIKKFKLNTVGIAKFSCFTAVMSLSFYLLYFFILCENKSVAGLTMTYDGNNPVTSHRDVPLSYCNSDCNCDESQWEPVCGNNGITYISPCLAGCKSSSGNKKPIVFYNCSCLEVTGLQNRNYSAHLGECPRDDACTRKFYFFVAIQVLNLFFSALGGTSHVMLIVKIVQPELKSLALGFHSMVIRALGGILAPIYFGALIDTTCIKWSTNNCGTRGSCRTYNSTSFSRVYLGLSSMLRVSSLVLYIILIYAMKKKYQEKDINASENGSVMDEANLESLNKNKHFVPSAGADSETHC
How it was run: (§1)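 Oocytes injected with OATP-C cRNA (25 ng), cultured 3 days in modified Barth's solution, then incubated 30 min at 25 °C in medium 1 (pH 7.4) with [3H]estrone-3-sulfate (4 nM) plus or minus inhibitor. OATP-C-specific uptake = total minus water-injected oocyte uptake, expressed as percent of control; mean ± s.e.m., n = 5–10.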

[2] = biological target: T2, Solute carrier organic anion transporter family member 1B1 (OATP1B1) (Homo sapiens, UniProt Q9Y6L6); assay: TP_TRANSPORTER: inhibition of E1S uptake (E1S: 0.004 uM, Quinidine: 500 uM) in Xenopus laevis oocytes; type: functional, cell-based, Oocyte; design: scale not given: the % may be the effect or the level left; settings: probe E1S (0.004 uM), read-out: Activity; how it was run: as §1
T2 sequence (Q9Y6L6 whole entry): T1 sequence (Q9Y6L6 whole entry)

[3] = biological target: T2, Solute carrier organic anion transporter family member 1B1 (OATP1B1); assay: TP_TRANSPORTER: inhibition of E1S uptake (E1S: 0.004 uM, Ala5: 5000 uM) in Xenopus laevis oocytes; type: functional, cell-based, Oocyte; design: scale not given: the % may be the effect or the level left; settings: probe E1S (0.004 uM), read-out: Activity; how it was run: as §1
[4] = biological target: T2, Solute carrier organic anion transporter family member 1B1 (OATP1B1); assay: TP_TRANSPORTER: inhibition of E1S uptake (E1S: 0.004 uM, DADLE: 1000 uM) in Xenopus laevis oocytes; type: functional, cell-based, Oocyte; design: scale not given: the % may be the effect or the level left; settings: probe E1S (0.004 uM), read-out: Activity; how it was run: as §1
[5] = biological target: T1, Solute carrier organic anion transporter family member 1B1; assay: TP_TRANSPORTER: inhibition of E1S uptake (E1S: 0.004 uM, PAH: 500 uM) in Xenopus laevis oocytes; type: functional, cell-based; settings: oocyte; how it was run: as §1
[6] = biological target: T2, Solute carrier organic anion transporter family member 1B1 (OATP1B1); assay: TP_TRANSPORTER: inhibition of DPDPE uptake (DPDPE: 0.02 uM) in Xenopus laevis oocytes; type: functional, cell-based, Oocyte; design: scale not given: the % may be the effect or the level left; settings: probe DPDPE (0.02 uM)
[7] = biological target: T1, Solute carrier organic anion transporter family member 1B1; assay: TP_TRANSPORTER: uptake of [D-Pen2,D-Pen5]-enkephalin at a concentration of 0.02 u M in Xenopus laevis oocytes; type: functional, cell-based; settings: oocyte, 0.02 µM
How it was run: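 OATP-C cRNA- or water-injected oocytes incubated 60 min at 25 °C in medium 1 (pH 7.4) with [3H]DPDPE (20 nM). Washed with ice-cold buffer, solubilized in 5% SDS, radioactivity counted. Uptake given as cell-to-medium ratio (uptake amount divided by medium concentration); mean ± s.e.m., n = 5–10.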

[8] = biological target: T2, Solute carrier organic anion transporter family member 1B1 (OATP1B1); assay: TP_TRANSPORTER: inhibition of E1S uptake (E1S: 0.004 uM, BSP: 50 uM) in Xenopus laevis oocytes; type: functional, cell-based, Oocyte; design: scale not given: the % may be the effect or the level left; settings: probe E1S (0.004 uM), read-out: Activity; how it was run: as §1
[9] = biological target: T2, Solute carrier organic anion transporter family member 1B1 (OATP1B1); assay: TP_TRANSPORTER: inhibition of E1S uptake (E1S: 0.004 uM, des-tyrosine DADLE: 1000 uM) in Xenopus laevis oocytes; type: functional, cell-based, Oocyte; design: scale not given: the % may be the effect or the level left; settings: probe E1S (0.004 uM), read-out: Activity; how it was run: as §1
[10] = biological target: T2, Solute carrier organic anion transporter family member 1B1 (OATP1B1); assay: in vitro; settings: xenopus laevis, Xenopus laevis oocytes, probe E1S (0.004 uM)
[11] = biological target: T2, Solute carrier organic anion transporter family member 1B1 (OATP1B1); assay: TP_TRANSPORTER: inhibition of E1S uptake (E1S: 0.004 uM, YGG: 1000 uM) in Xenopus laevis oocytes; type: functional, cell-based, Oocyte; design: scale not given: the % may be the effect or the level left; settings: probe E1S (0.004 uM), read-out: Activity; how it was run: as §1
[12] = biological target: T1, Solute carrier organic anion transporter family member 1B1; assay: TP_TRANSPORTER: inhibition of E1S uptake (E1S: 0.004 uM, YdAG: 1000 uM) in Xenopus laevis oocytes; type: functional, cell-based; settings: oocyte; how it was run: as §1
[13] = biological target: T1, Solute carrier organic anion transporter family member 1B1; assay: TP_TRANSPORTER: inhibition of E1S uptake (E1S: 0.004 uM, Gly4: 5000 uM) in Xenopus laevis oocytes; type: functional, cell-based; settings: oocyte; how it was run: as §1
[14] = biological target: T1, Solute carrier organic anion transporter family member 1B1; assay: TP_TRANSPORTER: inhibition of E1S uptake (E1S: 0.004 uM, Carnitine: 50 uM) in Xenopus laevis oocytes; type: functional, cell-based; settings: oocyte; how it was run: as §1
[15] = biological target: T1, Solute carrier organic anion transporter family member 1B1; assay: TP_TRANSPORTER: inhibition of E1S uptake (E1S: 0.004 uM, CCK-8: 100 uM) in Xenopus laevis oocytes; type: functional, cell-based; design: scale not given: the % may be the effect or the level left; settings: oocyte; how it was run: as §1

Activity [1]: is not an inhibitor [-]
SMILES: C[C@H](N)C(=O)N[C@@H](C)C(=O)N[C@@H](C)C(=O)N[C@@H](C)C(=O)O (H-AAAA-OH)

activity at 500 µM [2]: 81%
SMILES: C=C[C@H]1C[N@@]2CC[C@H]1C[C@@H]2[C@@H](O)c1ccnc2ccc(OC)cc12 [QUINIDINE]

activity at 5000 µM [3]: 86.3%
SMILES: C[C@H](N)C(=O)N[C@@H](C)C(=O)N[C@@H](C)C(=O)N[C@@H](C)C(=O)N[C@@H](C)C(=O)O

SMILES: CC(C)C[C@@H](NC(=O)[C@H](Cc1ccccc1)NC(=O)CNC(=O)[C@@H](C)NC(=O)[C@@H](N)Cc1ccc(O)cc1)C(=O)O [DADLE]
activity at 1000 µM [4]: 35.4%

Activity [5]: is not an inhibitor [-]
SMILES: Nc1ccc(C(=O)NCC(=O)O)cc1 [AMINOHIPPURIC ACID]

Activity [6]: 50%
SMILES: C[C@]12CC[C@@H]3c4ccc(OS(=O)(=O)O)cc4CC[C@H]3[C@@H]1CCC2=O [ESTRONE SULFURIC ACID]

SMILES: CC1(C)SSC(C)(C)[C@@H](NC(=O)[C@@H](N)Cc2ccc(O)cc2)C(=O)NCC(=O)N[C@@H](Cc2ccccc2)C(=O)N[C@H]1C(=O)O
Activity [7]: substrate [+]

SMILES: O=C1OC(c2ccc(O)c(S(=O)(=O)O)c2)(c2ccc(O)c(S(=O)(=O)O)c2)c2c(Br)c(Br)c(Br)c(Br)c21 [SULFOBROMOPHTHALEIN SODIUM]
Activity [6]: 25% | activity at 50 µM [8]: 8%

SMILES: CC(C)C[C@@H](NC(=O)[C@H](Cc1ccccc1)NC(=O)CNC(=O)[C@@H](C)N)C(=O)O
activity at 1000 µM [9]: 62.5%

SMILES: CC(C)C[C@H](NC(=O)[C@H](Cc1ccccc1)NC(=O)CNC(=O)CNC(=O)[C@@H](N)Cc1ccc(O)cc1)C(=O)O [ENKEPHALIN]
activity at 1000 µM [10]: 26.8%

SMILES: N[C@@H](Cc1ccc(O)cc1)C(=O)NCC(=O)NCC(=O)O (H-Tyr-Gly-Gly-OH)
activity at 1000 µM [11]: 77.2%

SMILES: C[C@@H](NC(=O)[C@@H](N)Cc1ccc(O)cc1)C(=O)NCC(=O)O (H-Tyr-[dA]-Gly-OH)
Activity [12]: is not an inhibitor [-]

Activity [13]: is not an inhibitor [-]
SMILES: NCC(=O)NCC(=O)NCC(=O)NCC(=O)O (H-GGGG-OH)

Activity [14]: is not an inhibitor [-]
SMILES: C[N+](C)(C)CC(O)CC(=O)[O-] (stereo unspecified) [CARNITINE]

SMILES: CSCC[C@H](NC(=O)[C@H](Cc1ccc(OS(=O)(=O)O)cc1)NC(=O)[C@@H](N)CC(=O)O)C(=O)NCC(=O)N[C@@H](Cc1c[nH]c2ccccc12)C(=O)N[C@@H](CCSC)C(=O)N[C@@H](CC(=O)O)C(=O)N[C@@H](Cc1ccccc1)C(N)=O [SINCALIDE]
Activity [15]: 9.1%
